Reference: ChEMBL document CHEMBL1944577, “Synthesis, evaluation and docking studies on 3-alkoxy-4-methanesulfonamido acetophenone derivatives as non ulcerogenic anti-inflammatory agents” (Eur J Med Chem, 2012)

Tests used:
Rattus norvegicus [1] = assay: Antiinflammatory activity in Wistar rat assessed as inhibition of carrageenan-induced paw oedema at 30 mg/kg, po dosed 30 mins after carrageenan challenge measured after 5 hrs by plethysmograph analysis relative to control; format: functional
Procedure, shortened: (§1)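 Wistar rats (150–200 g, either sex) in groups of six. Carrageenan 1% w/v in saline, 0.1 ml, injected into the plantar left hind paw. Compound was given p.o. 30 min later as a suspension in 0.5% w/v CMC; controls received CMC. Paw volume was read by mercury-displacement plethysmograph at 0–5 h. % reduction = (1 − Vt/Vc)×100 versus control, at 5 h.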

Rattus norvegicus [2] = assay: Ulcerogenicity in Wistar rat assessed as lesion score at 100 mg/kg, po after 6 hrs; format: toxicity, organism-based; design: dose 100 mg/kg, route oral; details: in vivo
Procedure, shortened: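 Wistar rats of either sex (150–200 g, n = 6) were dosed orally and killed by cervical dislocation 6 h later. Stomachs were inflated with 2% formalin, fixed 10 min, and opened along the greater curvature. Lesions were examined under a dissecting microscope (10x grid). Longest lesion diameters were summed per animal as the lesion score (mm), then averaged per group.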

Rattus norvegicus [3] = assay: Antiinflammatory activity in po dosed Wistar rat assessed as inhibition of carrageenan-induced paw oedema compound administered 30 mins after carrageenan challenge measured after 5 hrs by plethysmograph analysis; format: functional
Procedure, shortened: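 Carrageenan paw edema in Wistar rats (150–200 g, either sex, n = 6 per group): 0.1 ml 1% w/v carrageenan injected into the left plantar region. Compounds were suspended in 0.5% w/v CMC and dosed orally 30 min post-challenge at three graded doses. Plethysmographic (mercury displacement) paw volume was read to 5 h. ED50 was derived from the three-dose responses.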

Rattus norvegicus [4] = assay: Antiinflammatory activity in Wistar rat assessed as inhibition of carrageenan-induced paw oedema at 100 mg/kg, po dosed 30 mins after carrageenan challenge measured after 5 hrs by plethysmograph analysis relative to control; format: functional; procedure, shortened: as §1
Rattus norvegicus [5] = assay: Antiinflammatory activity in Wistar rat assessed as inhibition of carrageenan-induced paw oedema at 10 mg/kg, po dosed 30 mins after carrageenan challenge measured after 5 hrs by plethysmograph analysis relative to control; format: functional; procedure, shortened: as §1

SMILES | inhibition in vivo at 30 mg/kg (Rattus norvegicus [1]) | UI (Rattus norvegicus [2]) | ED50 (Rattus norvegicus [3]) | inhibition in vivo at 100 mg/kg (Rattus norvegicus [4]) | inhibition in vivo at 10 mg/kg (Rattus norvegicus [5])
CS(=O)(=O)c1ccc(C2=C(c3ccccc3)C(=O)OC2)cc1 [ROFECOXIB] | 81.8% | 3 mm | 2.5 mg/kg | – | –
CC(=O)c1ccc(NS(C)(=O)=O)c(OC2CCCCC2)c1 | – | 3 mm | 2.23 mg/kg | 73.7% | –
CC(=O)c1ccc(N)c(OC2CCCCC2)c1 | – | 3 mm | – | 19% | –
CCCCCCOc1cc(C(C)=O)ccc1N | – | 3 mm | – | 14.1% | –
CCCCCOc1cc(C(C)=O)ccc1NS(C)(=O)=O | – | 4 mm | 8.18 mg/kg | 59.6% | –
CCCCOc1cc(C(C)=O)ccc1N | – | 2 mm | – | 13.8% | –
CCCCOc1cc(C(C)=O)ccc1NS(C)(=O)=O | – | 5 mm | 2 mg/kg | 72.7% | –
CCCCCCOc1cc(C(C)=O)ccc1NS(C)(=O)=O | – | 4 mm | 2.3 mg/kg | 76.8% | –
CCCCCOc1cc(C(C)=O)ccc1N | – | 2 mm | – | 9.88% | –
COc1ccc2c(c1)c(CC(=O)O)c(C)n2C(=O)c1ccc(Cl)cc1 [INDOMETHACIN] | – | 22.3 mm | 2 mg/kg | – | 79.7%
